A word on the IC50: it is the concentration that gives 50% inhibition.

This passage reports Activity and IC50 results from ChEMBL document CHEMBL1149419, “Peptide-mediated cell transport of water soluble porphyrin conjugates” (J Med Chem, 2006).

The structures appear in SMILES notation. *1 amine or outer side, *2 acyl side, *3 side chain or, on linkers, in order; H or OH if unused. Where a SMILES comes first, the peptide text is derived from it. [ ]: non-standard residue; d: D form. The star is where a group is joined. X1 = O=C(COCC(=O)*)Nc1ccc(-c2c3nc(c(-c4ccccc4)c4ccc([nH]4)c(-c4ccccc4)c4nc(c(-c5ccccc5)c5ccc2[nH]5)C=C4)C=C3)cc1; NH(CH2CH2O)6CH2CO = O=C(COCCOCCOCCOCCOCCOCCN[*:1])[*:2]

The test system of series [1] is HEp-2. Nature of the series: Cellular uptake in human HEp2 cells at 10 uM. Type of series: ADME, cell-based. The note with it: hep-2, 10 µM. The gist of the method: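 HEp2 cells seeded at 10 000 per well and grown overnight, then exposed to 10 µM conjugate (diluted into medium from 10 mM water stocks) for 0, 1, 2, 4, 8 and 24 h. After PBS wash, cells lysed in 0.25% Triton X-100/PBS. Conjugate quantified by fluorescence at 410/650 nm (ex/em), and cell number by CyQuant.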

The test system of series [2] is HEp-2. The series can be described thus: Dark cytotoxicity against human HEp2 cells at 100 uM. It counts as functional, cell-based. The gist of the method:
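HEp2 cells seeded at 10 000 per well and allowed 36-48 h to attach. They were given increasing conjugate concentrations up to 100 µM and incubated overnight without light. Viability was read with Cell Titer Blue fluorescence at 520/584 nm and normalized to untreated cells (100%) and 0.2% saponin-treated cells (0%).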

Series [3] deals with HEp-2. The series can be described thus: Phototoxicity against human HEp2 cells at 10 uM. It counts as cell-based. The gist of the method: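 HEp2 cells seeded and attached 36-48 h, then loaded overnight with conjugate at 0, 0.625, 1.25, 2.5, 5 and 10 µM. Medium was swapped for medium with 50 mM HEPES pH 7.4. Cells were irradiated on ice for 10 min with a 100 W halogen lamp through a 610 nm long-pass filter and a water IR filter, about 0.5 J/cm2. After overnight incubation, viability was read by Cell Titer Blue.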

The mark [4] stands for this setting: Homo sapiens, HEp-2, read-out: IC50.

Take `NCCCC[C@H](NC(=O)[C@H](CCCN=C(N)N)NC(=O)CNC(=O)COCCOCCOCCOCCOCCOCCNC(=O)COCC(=O)Nc1ccc(-c2c3nc(c(-c4ccccc4)c4ccc([nH]4)c(-c4ccccc4)c4nc(c(-c5ccccc5)c5ccc2[nH]5)C=C4)C=C3)cc1)C(=O)N[C@@H](CCCCN)C(=O)N[C@@H](CCCN=C(N)N)C(=O)N[C@@H](CCCN=C(N)N)C(=O)N[C@@H](CCC(N)=O)C(=O)N[C@@H](CCCN=C(N)N)C(=O)N[C@@H](CCCN=C(N)N)C(=O)N[C@@H](CCCN=C(N)N)C(=O)N1CCC[C@H]1C(=O)N1CCC[C@H]1C(=O)N[C@@H](CCC(N)=O)C(N)=O`: the outcome with HEp-2 [1] was Active. For the same compound, the results for the IC50 in the series on HEp-2 [2] (setting [4]) and in the series with HEp-2 [3] (hep-2) were 30 µM and “Active”, respectively.
Turning to `N=C(N)NCCC[C@H](NC(=O)CNC(=O)COCCOCCOCCOCCOCCOCCNC(=O)COCC(=O)Nc1ccc(-c2c3nc(c(-c4ccccc4)c4ccc([nH]4)c(-c4ccccc4)c4nc(c(-c5ccccc5)c5ccc2[nH]5)C=C4)C=C3)cc1)C(=O)N[C@@H](CCCN=C(N)N)C(=O)N[C@@H](CCCN=C(N)N)C(=O)N[C@@H](CCCN=C(N)N)C(=O)N[C@@H](CCCN=C(N)N)C(=O)N[C@@H](CCCNC(=N)N)C(=O)N[C@@H](CCCNC(=N)N)C(=O)N[C@@H](CCCN=C(N)N)C(=O)O`, the outcome with HEp-2 [1] was Active. Further, the concentration for half-maximal inhibition (IC50) with HEp-2 [2] (setting [4]) was 75 µM; in the series on HEp-2 [3] (hep-2), “Active”.
`NCCCC[C@H](NC(=O)[C@H](CCCN=C(N)N)NC(=O)CNC(=O)COCC(=O)NCCOCCOCCOCCOCCOCCOCCOCCNC(=O)COc1ccc(-c2c3nc(c(-c4ccc(OCC(=O)O)cc4)c4ccc([nH]4)c(-c4ccc(OCC(=O)O)cc4)c4nc(c(-c5ccc(OCC(=O)O)cc5)c5ccc2[nH]5)C=C4)C=C3)cc1)C(=O)N[C@@H](CCCCN)C(=O)N[C@@H](CCCN=C(N)N)C(=O)N[C@@H](CCCN=C(N)N)C(=O)N[C@@H](CCC(N)=O)C(=O)N[C@@H](CCCN=C(N)N)C(=O)N[C@@H](CCCN=C(N)N)C(=O)N[C@@H](CCCN=C(N)N)C(=O)N1CCC[C@H]1C(=O)N1CCC[C@H]1C(=O)N[C@@H](CCC(N)=O)C(N)=O`: the outcome in the series with HEp-2 [1] was Active. Also, the IC50 entry in the series on HEp-2 [2] (hep-2) and in the series on HEp-2 [3] (hep-2) was “Not Active” in each case.
Take `CC(C)[C@H](NC(=O)[C@H](CCCCN)NC(=O)[C@H](CCCN=C(N)N)NC(=O)[C@H](CCCCN)NC(=O)[C@H](CCCCN)NC(=O)[C@H](CCCCN)NC(=O)[C@@H]1CCCN1C(=O)CNC(=O)COCC(=O)NCCOCCOCCOCCOCCOCCOCCOCCNC(=O)COc1ccc(-c2c3nc(c(-c4ccc(OCC(=O)O)cc4)c4ccc([nH]4)c(-c4ccc(OCC(=O)O)cc4)c4nc(c(-c5ccc(OCC(=O)O)cc5)c5ccc2[nH]5)C=C4)C=C3)cc1)C(N)=O`: the outcome in the series on HEp-2 [1] was Active. In addition, the IC50 entry in the series on HEp-2 [2] (hep-2) and in the series with HEp-2 [3] (hep-2) was “Not Active” throughout.
`CC(C)[C@H](NC(=O)[C@H](CCCCN)NC(=O)[C@H](CCCN=C(N)N)NC(=O)[C@H](CCCCN)NC(=O)[C@H](CCCCN)NC(=O)[C@H](CCCCN)NC(=O)[C@@H]1CCCN1C(=O)CNC(=O)COCCOCCOCCOCCOCCOCCNC(=O)COCC(=O)Nc1ccc(-c2c3nc(c(-c4ccccc4)c4ccc([nH]4)c(-c4ccccc4)c4nc(c(-c5ccccc5)c5ccc2[nH]5)C=C4)C=C3)cc1)C(N)=O` (X1-[NH(CH2CH2O)6CH2CO]GPKKKRKV-NH2): the result in the series on HEp-2 [1] was Active. Besides, the IC50 with HEp-2 [2] (setting [4]) stood at 90 µM; in the series with HEp-2 [3] (Homo sapiens, HEp-2, light or radiation study, read-out: IC50), 1.5 µM.
